According to ChEMBL document CHEMBL4024748, “Development of Potent Type I Protein Arginine Methyltransferase (PRMT) Inhibitors of Leukemia Cell Proliferation” (J Med Chem, 2017):
pIC50: −log10 of the molar value. Activity calls are given as the source filed them. The calls are words filed in the database; no cut-off is given here.

Assays:
[1] = molecular target: Protein arginine N-methyltransferase 1 (Rattus norvegicus, UniProt Q63009); assay: Inhibition of rat His-tagged PRMT1 (11 to 353 residues) expressed in Escherichia coli BL21(DE3) using biotinylated H4 peptide (1 to 21 residues) as substrate preincubated for 15 mins followed by substrate addition measured after 60 mins in presence of [3H]SAM by microbeta counting method
In short: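 Radiometric assay in modified Tris buffer. His6-rPRMT1(11–353) preincubated with compound 15 min at RT, then substrate and [3H]-SAM added. Reaction 60 min at RT, stopped with cold stop solution, transferred to Flashplate for 60 min, washed with water/0.1% Tween-20, counted on Microbeta. IC50 from curve fit.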

MV4-11 [2] = assay: Cytotoxicity against human MV4-11 cells assessed as decrease in cell viability at 6.25 to 12.5 uM after 96 hrs by Cell-Titer Glo assay; type: functional, cell-based
In short: (§1)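 Cells kept at 37°C, 5% CO2, exposed to compound or DMSO control for 96 h. Viability read by CellTiter-Glo luminescence after 2 min shaking to lyse and 10 min at room temperature. Triplicate wells, normalised to control cells. For long-term growth, log-phase seeding densities; cells counted and replated to the starting density with fresh compound on days 4 and 8.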

[3] = molecular target: Protein arginine N-methyltransferase 1 (Homo sapiens) (UniProt Q99873); assay: Inhibition of PRMT1 in human MV411 cells assessed as reduction in arginine methylation after 48 hrs by Western blot analysis; type: cell-based
In short: (§2)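 MV4-11 cells treated with compound for 48 h. ADMA, SDMA and H4R3me2a read by western blot. Blots blocked in 5% nonfat milk in PBST, primary antibodies overnight at 4°C, HRP anti-rabbit secondary at 1:10000 for 1 h.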

MV4-11 [4] = assay: Cell cycle arrest in human MV4-11 cells assessed as accumulation at G1 phase at 1.67 to 15 uM after 72 hrs by propidium iodide staining-based flow cytometry; type: functional
In short: (§3)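 MV4-11 cells in 6-well plates with compound or DMSO control, harvested at 72 h. Fixed overnight in 70% ethanol at 4°C, washed with PBS, stained 30 min at room temperature with propidium iodide/RNase buffer, analysed by flow cytometry. Mean ± SD of three replicates.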

MV4-11 [5] = assay: Induction of apoptosis in human MV4-11 cells up to 15 uM after 96 hrs by annexin V-FITC/propidium iodide staining-based flow cytometric method; type: functional, cell-based
In short: (§4)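 MV4-11 cells in 6-well plates with compound or DMSO control, harvested at 96 h. Stained with an Annexin V-FITC apoptosis detection kit and analysed by flow cytometry. Mean ± SD of three replicates.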

MV4-11 [6] = assay: Downregulation of HOXA9 mRNA levels in human MV4-11 cells up to 15 uM by qRT-PCR analysis; type: functional, cell-based
In short: (§5)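 MV4-11 cells treated with compound. mRNA measured by SYBR Green qRT-PCR with B2M as internal control. Fold change from ΔΔCt. Samples run in triplicate, mean ± SD.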

MV4-11 [7] = assay: Downregulation of HOXA10 mRNA levels in human MV4-11 cells up to 15 uM by qRT-PCR analysis; type: functional, cell-based; in short: as §5
MV4-11 [8] = assay: Downregulation of MEIS1 mRNA levels in human MV4-11 cells up to 15 uM by qRT-PCR analysis; type: functional, cell-based; in short: as §5
[9] = molecular target: Protein arginine N-methyltransferase 1 (Rattus norvegicus) (UniProt Q63009); assay: Inhibition of rat His-tagged PRMT1 (11 to 353 residues) expressed in Escherichia coli BL21(DE3) at 100 uM using biotinylated H4 peptide (1 to 21 residues) as substrate by TR-FRET assay
In short: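 Single-point screen at 100 µM. His6-rPRMT1(11–353) expressed in E. coli BL21(DE3) and purified by Ni affinity then gel filtration. Biotinylated H4(1–21) methylated, then product detected with Eu-labelled anti-H4R3me2a antibody plus ULight-streptavidin by TR-FRET. Percent inhibition read.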

[10] = molecular target: Protein arginine N-methyltransferase 1 (Rattus norvegicus) (UniProt Q63009); assay: Binding affinity to rat His-tagged PRMT1 (11 to 353 residues) expressed in Escherichia coli BL21(DE3) at 200 uM by 1D 1H CPMG-NMR spectroscopic method
In short: (§6)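 Rat PRMT1 (11–353), N-His6, expressed in E. coli BL21(DE3) with 0.4 mM IPTG at 16°C. Purified by Ni affinity and Superdex200. NMR used 5 µM PRMT1 in phosphate buffer pH 7.4 (20 mM NaH2PO4, 20 mM Na2HPO4, 100 mM NaCl) in D2O. Ligand at 200 µM in 5% DMSO-d6. CPMG run with 5, 2 and 1 µM PRMT1, plus STD.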

[11] = molecular target: Protein arginine N-methyltransferase 1 (Rattus norvegicus) (UniProt Q63009); assay: Binding affinity to rat His-tagged PRMT1 (11 to 353 residues) expressed in Escherichia coli BL21(DE3) at 200 uM by STD-NMR spectroscopic method; in short: as §6
KOPN-8 = assay: Cytotoxicity against human KOPN8 cells assessed as decrease in cell viability after 96 hrs by Cell-Titer Glo assay; type: functional, cell-based; in short: as §1
KMS-11 = assay: Cytotoxicity against human KMS11 cells assessed as decrease in cell viability after 96 hrs by Cell-Titer Glo assay; type: functional, cell-based; in short: as §1
THP-1 = assay: Cytotoxicity against human THP1 cells assessed as decrease in cell viability after 96 hrs by Cell-Titer Glo assay; type: functional, cell-based; in short: as §1
RS4-11 = assay: Cytotoxicity against human RS4:11 cells assessed as decrease in cell viability after 96 hrs by Cell-Titer Glo assay; type: functional, cell-based; in short: as §1
RCH-ACV = assay: Cytotoxicity against human RCH-ACV cells assessed as decrease in cell viability after 96 hrs by Cell-Titer Glo assay; type: functional, cell-based; in short: as §1
REH = assay: Cytotoxicity against human REH cells assessed as decrease in cell viability after 96 hrs by Cell-Titer Glo assay; type: functional, cell-based; in short: as §1
U-937 = assay: Cytotoxicity against human U937 cells assessed as decrease in cell viability after 96 hrs by Cell-Titer Glo assay; type: functional, cell-based; in short: as §1
MRC5 = assay: Cytotoxicity against human MRC5 cells assessed as decrease in cell viability at 6.25 to 25 uM after 96 hrs by Cell-Titer Glo assay; type: cell-based; conditions: mrc5, 96 h
In short: (§7)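 Normal HUV-EC-C, MRC-5 and RCTEC cells at 37°C, 5% CO2, given compound or DMSO control for 96 h. Viability by CellTiter-Glo luminescence after 2 min shaking and 10 min at room temperature. Triplicate wells, normalised to control cells.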

[12] = Cytotoxicity against human RCTEC cells assessed as decrease in cell viability at 6.25 to 25 uM after 96 hrs by Cell-Titer Glo assay; type: cell-based; in short: as §7
[13] = Cytotoxicity against human HUV-EC-C cells assessed as decrease in cell viability at 6.25 to 25 uM after 96 hrs by Cell-Titer Glo assay; type: cell-based; in short: as §7
MV4-11 [14] = assay: Antiproliferative activity against human MV4-11 cells assessed as decrease in cell viability at 0.1 to 1000 uM by Cell-Titer Glo assay; type: functional, cell-based; conditions: TDE = time-dependent effect; in short: as §1
MV4-11 [15] = assay: Antiproliferative activity against human MV4-11 cells assessed as decrease in cell viability measured at day 12 by Cell-Titer Glo assay; type: functional, cell-based; conditions: MV4-11, 288 h; in short: as §1
[16] = molecular target: Protein arginine N-methyltransferase 1 (Homo sapiens) (UniProt Q99873); assay: Inhibition of PRMT1 in human MV411 cells assessed as reduction in ADMA levels after 48 hrs by Western blot analysis; type: cell-based; in short: as §2
[17] = molecular target: Protein arginine N-methyltransferase 1 (Homo sapiens) (UniProt Q99873); assay: Inhibition of PRMT1 in human MV411 cells assessed as increase in SDMA levels after 48 hrs by Western blot analysis; type: cell-based; in short: as §2
MV4-11 [18] = assay: Cell cycle arrest in human MV4-11 cells assessed as accumulation at G1 phase after 72 hrs by propidium iodide staining-based flow cytometry; type: functional; in short: as §3
MV4-11 [19] = assay: Induction of apoptosis in human MV4-11 cells after 96 hrs by annexin V-FITC/propidium iodide staining-based flow cytometric method; type: functional, cell-based; in short: as §4
MV4-11 [20] = assay: Downregulation of HOXA9 mRNA levels in human MV4-11 cells by qRT-PCR analysis; type: functional, cell-based; in short: as §5
MV4-11 [21] = assay: Downregulation of HOXA10 mRNA levels in human MV4-11 cells by qRT-PCR analysis; type: functional, cell-based; in short: as §5
MV4-11 [22] = assay: Downregulation of MEIS1 mRNA levels in human MV4-11 cells by qRT-PCR analysis; type: functional, cell-based; in short: as §5
MV4-11 [23] = assay: Upregulation of MNDA mRNA levels in human MV4-11 cells by qRT-PCR analysis; type: functional, cell-based
In short: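 Treated MV4-11 cells analysed by SYBR Green qRT-PCR, with B2M as internal control. Fold change calculated by the ΔΔCt method. Samples run in triplicate and reported as mean ± SD.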

[24] = molecular target: Protein arginine N-methyltransferase 1 (Homo sapiens) (UniProt Q99873); assay: Inhibition of PRMT1 in human MV411 cells assessed as reduction in H4R3me2a levels after 48 hrs by Western blot analysis; type: cell-based; in short: as §2

Protein arginine N-methyltransferase 1, sequence (Q63009 whole entry, the tested form may be a part): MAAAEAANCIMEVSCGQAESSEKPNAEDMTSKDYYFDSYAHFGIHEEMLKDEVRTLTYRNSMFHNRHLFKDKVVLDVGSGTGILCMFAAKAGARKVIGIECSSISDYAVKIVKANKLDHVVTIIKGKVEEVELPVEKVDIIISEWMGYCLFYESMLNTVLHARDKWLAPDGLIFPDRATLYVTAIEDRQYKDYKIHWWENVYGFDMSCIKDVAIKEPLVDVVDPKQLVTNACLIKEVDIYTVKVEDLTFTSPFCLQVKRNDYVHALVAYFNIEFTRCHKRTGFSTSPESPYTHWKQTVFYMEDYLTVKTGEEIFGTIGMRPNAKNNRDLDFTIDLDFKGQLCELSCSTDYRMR
Protein arginine N-methyltransferase 1 (Rattus norvegicus), sequence (Q63009 whole entry, looked up, the tested form may be a part): as the sequence (Q63009 whole entry, the tested form may be a part) above
Protein arginine N-methyltransferase 1 (Homo sapiens), sequence (Q99873 whole entry, looked up): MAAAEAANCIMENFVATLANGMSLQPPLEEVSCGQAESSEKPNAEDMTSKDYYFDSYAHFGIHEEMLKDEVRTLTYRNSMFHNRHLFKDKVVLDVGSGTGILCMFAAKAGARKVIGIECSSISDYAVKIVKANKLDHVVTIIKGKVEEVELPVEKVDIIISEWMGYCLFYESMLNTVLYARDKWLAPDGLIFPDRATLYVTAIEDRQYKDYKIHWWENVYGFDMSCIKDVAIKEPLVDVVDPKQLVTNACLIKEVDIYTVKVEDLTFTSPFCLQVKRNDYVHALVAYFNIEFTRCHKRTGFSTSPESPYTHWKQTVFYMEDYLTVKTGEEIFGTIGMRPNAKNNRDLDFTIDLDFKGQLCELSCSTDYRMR

SMILES: CN(C)CCNCc1ccccc1Sc1ccccc1Cl
- pIC50 [1]: 4.27

SMILES: CN(C)CCNC(=O)c1ccccc1Sc1ccccc1Cl
- pIC50 [1]: < 4.30

SMILES: CN(C)CCNCc1ccccc1Sc1ccccc1
- pIC50 [1]: < 4.30
- Activity (MV4-11 [2]): inactive
- inhibition [3]: inactive
- Activity (MV4-11 [4]): inactive
- Activity (MV4-11 [5]): inactive
- Activity (MV4-11 [6]): inactive
- Activity (MV4-11 [7]): inactive
- Activity (MV4-11 [8]): inactive

SMILES: c1ccc(COc2cccc(CNCC3CCNCC3)c2)cc1
- pIC50 [1]: 3.83
- inhibition [9]: > 80%

SMILES: C=CCOc1ccc(CNCCc2ccc(S(N)(=O)=O)cc2)cc1
- pIC50 [1]: 4.07
- inhibition [9]: > 80%

SMILES: CN(C)CCN(C)Cc1ccccc1Sc1cccc2ccccc12
- pIC50 [1]: 5.52
- inhibition [9]: > 80%
- Activity [10]: Active
- Activity [11]: Active

SMILES: CN(C)CCNC(=O)c1ccccc1Sc1ccccc1
- pIC50 [1]: < 4.30

SMILES: Cc1ccc(-c2cc(CC(=O)c3c(O)cc(O)cc3O)n[nH]2)cc1
- pIC50 [1]: 4.31
- inhibition [9]: > 80%

SMILES: COc1ccc(N(C(=O)C2CCCCC2)S(=O)(=O)c2ccccc2)cc1
- inhibition [9]: > 80%

SMILES: CNCCN(C)Cc1ccccc1Sc1ccccc1Cl
- pIC50 [1]: 8.22
- Activity [10]: Active
- Activity [11]: Active
- Activity (KOPN-8): Dose-dependent effect
- Activity (KMS-11): Dose-dependent effect
- Activity (THP-1): Dose-dependent effect
- Activity (RS4-11): Dose-dependent effect
- Activity (RCH-ACV): Dose-dependent effect
- Activity (REH): Dose-dependent effect
- Activity (U-937): Dose-dependent effect
- Activity (MV4-11 [2]): Active
- Activity (MRC5): Non-Toxic
- Activity [12]: Non-Toxic
- Activity [13]: Non-Toxic
- Activity (MV4-11 [14]): Tde
- pIC50 (MV4-11 [15]): 5.97
- inhibition [16]: Dose-dependent effect
- inhibition [17]: Dose-dependent effect
- Activity (MV4-11 [18]): Dose-dependent effect
- Activity (MV4-11 [19]): Dose-dependent effect
- Activity (MV4-11 [20]): Dose-dependent effect
- Activity (MV4-11 [21]): Dose-dependent effect
- Activity (MV4-11 [22]): Dose-dependent effect
- Activity (MV4-11 [23]): Active
- inhibition [24]: Dose-dependent effect

SMILES: CN(C)CCNCc1ccccc1Sc1cccc2ccccc12
- pIC50 [1]: 4.47

SMILES: CN(C)CCNC(=O)c1ccccc1Sc1ccccc1F
- pIC50 [1]: < 3.70

SMILES: CN(C)CCNC(=O)c1ccccc1Sc1cccc2ccccc12
- pIC50 [1]: < 3.70

SMILES: CN(C)CCN(C)Cc1ccccc1Sc1ccccc1F
- pIC50 [1]: 6.15

SMILES: CN(C)CCN(C)Cc1ccccc1Sc1ccccc1Cl
- pIC50 [1]: 6.41

SMILES: CCOC(=O)c1c2c3ccccc3c3ccccc3c2cc2[n+]1CCc1ccccc1-2
- pIC50 [1]: 4.28
- inhibition [9]: > 80%

SMILES: CN(C)CCN(C)Cc1ccccc1Sc1ccccc1
- pIC50 [1]: 5.44

SMILES: CCCNCc1cc(Br)cc(Br)c1OC
- inhibition [9]: > 80%

SMILES: CN(C)CCNCc1ccccc1Sc1ccccc1F
- pIC50 [1]: 4.35
